Measurements taken from ChEMBL document CHEMBL1138525 (J Med Chem, 2009).
Activity calls are given as the source filed them. No cut-off for these calls is given here.

Assays:
P2Y purinoceptor 2 [1] = biological target: T1, P2Y purinoceptor 2 (Homo sapiens, UniProt P41231, C278S); assay: Antagonist activity at N-terminal HA epitope-tagged human P2Y2 receptor C278S mutant expressed in human 1321N1 cells assessed as inhibition of UTP-induced calcium mobilization; type: functional, cell-based
Summary of the method: (§1)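 1321N1 cells expressing wild-type or mutant receptor were dye-loaded with Oregon Green BAPTA-1/AM in Krebs-HEPES pH 7.4. Antagonist was preincubated for 20 min at 28 °C in the dark. Cells were then stimulated with UTP at a concentration giving 80-90% of maximal response. Calcium fluorescence read at 520 nm (excitation 485 nm).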

P2Y purinoceptor 2 [2] = biological target: T2, P2Y purinoceptor 2 (Homo sapiens, UniProt P41231); assay: Antagonist activity at N-terminal HA epitope-tagged wild type 3 human P2Y2 receptor expressed in human 1321N1 cells assessed as inhibition of UTP-induced calcium mobilization; type: functional, cell-based; summary of the method: as §1
T2 sequence (P41231 whole entry): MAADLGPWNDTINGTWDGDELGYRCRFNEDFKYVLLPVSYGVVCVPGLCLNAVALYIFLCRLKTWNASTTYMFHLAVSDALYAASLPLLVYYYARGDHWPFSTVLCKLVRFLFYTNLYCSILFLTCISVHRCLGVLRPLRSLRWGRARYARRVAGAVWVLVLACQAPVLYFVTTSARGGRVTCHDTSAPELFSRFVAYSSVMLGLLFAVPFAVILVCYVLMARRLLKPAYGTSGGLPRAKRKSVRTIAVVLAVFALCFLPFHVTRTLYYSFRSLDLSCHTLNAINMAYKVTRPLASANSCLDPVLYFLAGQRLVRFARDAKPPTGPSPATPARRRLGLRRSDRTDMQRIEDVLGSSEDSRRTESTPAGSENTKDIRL

P2Y purinoceptor 2 [3] = biological target: T3, P2Y purinoceptor 2 (Homo sapiens, UniProt P41231, Y114A); assay: Antagonist activity at N-terminal HA epitope-tagged human P2Y2 receptor Y114A mutant expressed in human 1321N1 cells assessed as inhibition of UTP-induced calcium mobilization; type: functional, cell-based; summary of the method: as §1
T3 sequence (P41231 whole entry Y114A): as the sequence (P41231 whole entry) above, with Y114A counted along it

P2Y purinoceptor 2 [4] = biological target: T2, P2Y purinoceptor 2; assay: Antagonist activity at N-terminal HA epitope-tagged wild type 4 human P2Y2 receptor expressed in human 1321N1 cells assessed as inhibition of UTP-induced calcium mobilization; type: functional, cell-based
[5] = test system: P2Y purinoceptor 2 (Homo sapiens), P41231 [UNDEFINED MUTATION]; assay: Ratio of IC50 for N-terminal HA epitope-tagged human P2Y2 receptor C278S mutant to IC50 for wild type 3 human P2Y2 receptor
Sequence of P2Y purinoceptor 2 (Homo sapiens), P41231 [UNDEFINED MUTATION] (P41231 whole entry, looked up, stated change not applied): as the sequence (P41231 whole entry) above

P2Y purinoceptor 2 [6] = biological target: T4, P2Y purinoceptor 2 (Homo sapiens, UniProt P41231, R177A/R180A); assay: Antagonist activity at N-terminal HA epitope-tagged human P2Y2 receptor R177A_R180A double mutant expressed in human 1321N1 cells assessed as inhibition of UTP-induced calcium mobilization; type: functional, cell-based; summary of the method: as §1
T4 sequence (P41231 whole entry R177A/R180A): as the sequence (P41231 whole entry) above, with R177A, R180A counted along it

P2Y purinoceptor 2 [7] = biological target: T5, P2Y purinoceptor 2 (Homo sapiens, UniProt P41231, Y118A); assay: Antagonist activity at N-terminal HA epitope-tagged human P2Y2 receptor Y118A mutant expressed in human 1321N1 cells assessed as inhibition of UTP-induced calcium mobilization; type: functional, cell-based; summary of the method: as §1
T5 sequence (P41231 whole entry Y118A): as the sequence (P41231 whole entry) above, with Y118A counted along it

P2Y purinoceptor 2 [8] = biological target: T6, P2Y purinoceptor 2 (Homo sapiens, UniProt P41231, Y198A); assay: Antagonist activity at N-terminal HA epitope-tagged human P2Y2 receptor Y198A mutant expressed in human 1321N1 cells assessed as inhibition of UTP-induced calcium mobilization; type: functional, cell-based; summary of the method: as §1
T6 sequence (P41231 whole entry Y198A): as the sequence (P41231 whole entry) above, with Y198A counted along it

[9] = test system: P2Y purinoceptor 2 (Homo sapiens), P41231 [S296A]; assay: Agonist activity at N-terminal HA epitope-tagged human P2Y2 receptor S296A mutant expressed in human 1321N1 cells assessed as increase in intracellular calcium level relative to carbachol; type: functional, cell-based
Sequence of P2Y purinoceptor 2 (Homo sapiens), P41231 [S296A] (P41231 whole entry S296A): as the sequence (P41231 whole entry) above, with S296A counted along it
Summary of the method: (§2)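 Retrovirally transduced stable 1321N1 astrocytoma lines (wild-type lines of differing expression, or mutants) in suspension, loaded with Oregon Green BAPTA-1/AM for 1 h at room temperature. Cells were plated at 150000 per well in Krebs-HEPES pH 7.4 and held 20 min at 28 °C in the dark. Agonist was then injected, with fluorescence read at ex 485/em 520 nm for 60 × 0.4 s.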

P2Y purinoceptor 2 [10] = biological target: T2, P2Y purinoceptor 2; assay: Agonist activity at N-terminal HA epitope-tagged wild type 3 human P2Y2 receptor expressed in human 1321N1 cells assessed as increase in intracellular calcium level relative to carbachol; type: functional, cell-based; summary of the method: as §2
P2Y purinoceptor 2 [11] = biological target: T2, P2Y purinoceptor 2; assay: Agonist activity at N-terminal HA epitope-tagged wild type 4 human P2Y2 receptor expressed in human 1321N1 cells assessed as increase in intracellular calcium level relative to carbachol; type: functional, cell-based; summary of the method: as §2
[12] = test system: P2Y purinoceptor 2 (Homo sapiens), P41231 [Y114A]; assay: Agonist activity at N-terminal HA epitope-tagged human P2Y2 receptor Y114A mutant expressed in human 1321N1 cells assessed as increase in intracellular calcium level relative to carbachol; type: functional, cell-based; summary of the method: as §2
Sequence of P2Y purinoceptor 2 (Homo sapiens), P41231 [Y114A] (P41231 whole entry Y114A): as the sequence (P41231 whole entry) above, with Y114A counted along it

[13] = test system: P2Y purinoceptor 2 (Homo sapiens), P41231 [R177A,R180A]; assay: Agonist activity at N-terminal HA epitope-tagged human P2Y2 receptor R177A_R180A double mutant expressed in human 1321N1 cells assessed as increase in intracellular calcium level relative to carbachol; type: functional, cell-based; summary of the method: as §2
Sequence of P2Y purinoceptor 2 (Homo sapiens), P41231 [R177A,R180A] (P41231 whole entry R177A/R180A): as the sequence (P41231 whole entry) above, with R177A, R180A counted along it

[14] = test system: P2Y purinoceptor 2 (Homo sapiens), P41231 [R177A]; assay: Agonist activity at N-terminal HA epitope-tagged human P2Y2 receptor R177A mutant expressed in human 1321N1 cells assessed as increase in intracellular calcium level relative to carbachol; type: functional, cell-based; summary of the method: as §2
Sequence of P2Y purinoceptor 2 (Homo sapiens), P41231 [R177A] (P41231 whole entry R177A): as the sequence (P41231 whole entry) above, with R177A counted along it

[15] = test system: P2Y purinoceptor 2 (Homo sapiens), P41231 [R180A]; assay: Agonist activity at N-terminal HA epitope-tagged human P2Y2 receptor R180A mutant expressed in human 1321N1 cells assessed as increase in intracellular calcium level relative to carbachol; type: functional, cell-based; summary of the method: as §2
Sequence of P2Y purinoceptor 2 (Homo sapiens), P41231 [R180A] (P41231 whole entry R180A): as the sequence (P41231 whole entry) above, with R180A counted along it

[16] = test system: P2Y purinoceptor 2 (Homo sapiens), P41231 [R194H]; assay: Agonist activity at N-terminal HA epitope-tagged human P2Y2 receptor R194H mutant expressed in human 1321N1 cells assessed as increase in intracellular calcium level relative to carbachol; type: functional, cell-based; summary of the method: as §2
Sequence of P2Y purinoceptor 2 (Homo sapiens), P41231 [R194H] (P41231 whole entry R194H): as the sequence (P41231 whole entry) above, with R194H counted along it

[17] = test system: P2Y purinoceptor 2 (Homo sapiens), P41231 [Y198A]; assay: Agonist activity at N-terminal HA epitope-tagged human P2Y2 receptor Y198A mutant expressed in human 1321N1 cells assessed as increase in intracellular calcium level relative to carbachol; type: functional, cell-based; summary of the method: as §2
Sequence of P2Y purinoceptor 2 (Homo sapiens), P41231 [Y198A] (P41231 whole entry Y198A): as the sequence (P41231 whole entry) above, with Y198A counted along it

[18] = test system: P2Y purinoceptor 2 (Homo sapiens), P41231 [C278S]; assay: Agonist activity at N-terminal HA epitope-tagged human P2Y2 receptor C278S mutant expressed in human 1321N1 cells assessed as increase in intracellular calcium level relative to carbachol; type: functional, cell-based; summary of the method: as §2
Sequence of P2Y purinoceptor 2 (Homo sapiens), P41231 [C278S] (P41231 whole entry C278S): as the sequence (P41231 whole entry) above, with C278S counted along it

[19] = test system: P2Y purinoceptor 2 (Homo sapiens), P41231 [R272A]; assay: Agonist activity at N-terminal HA epitope-tagged human P2Y2 receptor R272A mutant expressed in human 1321N1 cells assessed as increase in intracellular calcium level up to 300 uM relative to carbachol; type: functional, cell-based; summary of the method: as §2
Sequence of P2Y purinoceptor 2 (Homo sapiens), P41231 [R272A] (P41231 whole entry R272A): as the sequence (P41231 whole entry) above, with R272A counted along it

[20] = test system: P2Y purinoceptor 2 (Homo sapiens), P41231 [Y118A]; assay: Agonist activity at N-terminal HA epitope-tagged human P2Y2 receptor Y118A mutant expressed in human 1321N1 cells assessed as increase in intracellular calcium level relative to carbachol; type: functional, cell-based; summary of the method: as §2
Sequence of P2Y purinoceptor 2 (Homo sapiens), P41231 [Y118A] (P41231 whole entry Y118A): as the sequence (P41231 whole entry) above, with Y118A counted along it

[21] = test system: P2Y purinoceptor 2 (Homo sapiens), P41231 [UNDEFINED MUTATION]; assay: Ratio of EC50 for N-terminal HA epitope-tagged human P2Y2 receptor C278S mutant to EC50 for wild type 3 human P2Y2 receptor
P2Y purinoceptor 2 [22] = biological target: T1, P2Y purinoceptor 2; assay: Agonist activity at N-terminal HA epitope-tagged human P2Y2 receptor C278S mutant expressed in human 1321N1 cells assessed as increase in intracellular calcium level; type: functional, cell-based
Summary of the method: (§3)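 1321N1 astrocytoma cells stably expressing mutant receptor (retroviral transfection, G418 selection), loaded with Oregon Green BAPTA-1/AM in Krebs-HEPES pH 7.4 for 1 h at room temperature. Plated at 150000 cells/well and held 20 min at 28 °C in the dark. Efficacy relative to 100 µM carbachol.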

P2Y purinoceptor 2 [23] = biological target: P2Y purinoceptor 2 (Homo sapiens, UniProt P41231, S296A); assay: Agonist activity at N-terminal HA epitope-tagged human P2Y2 receptor S296A mutant expressed in human 1321N1 cells assessed as increase in intracellular calcium level; type: functional, cell-based
Sequence of P2Y purinoceptor 2 (Homo sapiens, UniProt P41231, S296A) (P41231 whole entry S296A): as the sequence (P41231 whole entry) above, with S296A counted along it
Summary of the method: (§4)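 Retrovirally transduced stable 1321N1 astrocytoma lines (wild-type lines of differing expression, or mutants) in suspension, loaded with Oregon Green BAPTA-1/AM for 1 h at room temperature. Cells were plated at 150000 per well in Krebs-HEPES pH 7.4 and held 20 min at 28 °C in the dark.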

P2Y purinoceptor 2 [24] = biological target: T2, P2Y purinoceptor 2; assay: Agonist activity at N-terminal HA epitope-tagged wild type 3 human P2Y2 receptor expressed in human 1321N1 cells assessed as increase in intracellular calcium level; type: functional, cell-based; summary of the method: as §4
P2Y purinoceptor 2 [25] = biological target: T2, P2Y purinoceptor 2; assay: Agonist activity at N-terminal HA epitope-tagged wild type 4 human P2Y2 receptor expressed in human 1321N1 cells assessed as increase in intracellular calcium level; type: functional, cell-based; summary of the method: as §4
P2Y purinoceptor 2 [26] = biological target: T3, P2Y purinoceptor 2; assay: Agonist activity at N-terminal HA epitope-tagged human P2Y2 receptor Y114A mutant expressed in human 1321N1 cells assessed as increase in intracellular calcium level; type: functional, cell-based; summary of the method: as §3
P2Y purinoceptor 2 [27] = biological target: T4, P2Y purinoceptor 2; assay: Agonist activity at N-terminal HA epitope-tagged human P2Y2 receptor R177A_R180A double mutant expressed in human 1321N1 cells assessed as increase in intracellular calcium level; type: functional, cell-based; summary of the method: as §3
P2Y purinoceptor 2 [28] = biological target: P2Y purinoceptor 2 (Homo sapiens, UniProt P41231, R177A); assay: Agonist activity at N-terminal HA epitope-tagged human P2Y2 receptor R177A mutant expressed in human 1321N1 cells assessed as increase in intracellular calcium level; type: functional, cell-based; summary of the method: as §3
Sequence of P2Y purinoceptor 2 (Homo sapiens, UniProt P41231, R177A) (P41231 whole entry R177A): as the sequence (P41231 whole entry) above, with R177A counted along it

P2Y purinoceptor 2 [29] = biological target: P2Y purinoceptor 2 (Homo sapiens, UniProt P41231, R180A); assay: Agonist activity at N-terminal HA epitope-tagged human P2Y2 receptor R180A mutant expressed in human 1321N1 cells assessed as increase in intracellular calcium level; type: functional, cell-based; summary of the method: as §3
Sequence of P2Y purinoceptor 2 (Homo sapiens, UniProt P41231, R180A) (P41231 whole entry R180A): as the sequence (P41231 whole entry) above, with R180A counted along it

P2Y purinoceptor 2 [30] = biological target: P2Y purinoceptor 2 (Homo sapiens, UniProt P41231, R272A); assay: Agonist activity at N-terminal HA epitope-tagged human P2Y2 receptor R272A mutant expressed in human 1321N1 cells assessed as increase in intracellular calcium level; type: functional, cell-based; summary of the method: as §3
Sequence of P2Y purinoceptor 2 (Homo sapiens, UniProt P41231, R272A) (P41231 whole entry R272A): as the sequence (P41231 whole entry) above, with R272A counted along it

P2Y purinoceptor 2 [31] = biological target: T5, P2Y purinoceptor 2; assay: Agonist activity at N-terminal HA epitope-tagged human P2Y2 receptor Y118A mutant expressed in human 1321N1 cells assessed as increase in intracellular calcium level; type: functional, cell-based; summary of the method: as §3
P2Y purinoceptor 2 [32] = biological target: P2Y purinoceptor 2 (Homo sapiens, UniProt P41231, R194H); assay: Agonist activity at N-terminal HA epitope-tagged human P2Y2 receptor R194H mutant expressed in human 1321N1 cells assessed as increase in intracellular calcium level; type: functional, cell-based; summary of the method: as §3
Sequence of P2Y purinoceptor 2 (Homo sapiens, UniProt P41231, R194H) (P41231 whole entry R194H): as the sequence (P41231 whole entry) above, with R194H counted along it

P2Y purinoceptor 2 [33] = biological target: T6, P2Y purinoceptor 2; assay: Agonist activity at N-terminal HA epitope-tagged human P2Y2 receptor Y198A mutant expressed in human 1321N1 cells assessed as increase in intracellular calcium level; type: functional, cell-based; summary of the method: as §3
[34] = test system: P2Y purinoceptor 2 (Homo sapiens), P41231 [UNDEFINED MUTATION]; assay: Ratio of efficacy for N-terminal HA epitope-tagged human P2Y2 receptor R194H mutant to efficacy for wild type 3 human P2Y2 receptor

T1 sequence (P41231 whole entry C278S): as the sequence (P41231 whole entry) above, with C278S counted along it

Compound	Efficacy [9] [%]	Efficacy (P2Y purinoceptor 2 [10]) [%]	Efficacy (P2Y purinoceptor 2 [11]) [%]	Efficacy [12] [%]	Efficacy [13] [%]	Efficacy [14] [%]	Efficacy [15] [%]	Efficacy [16] [%]	Efficacy [17] [%]	Efficacy [18]	Efficacy [19]	Efficacy [20] [%]	further results
COc1ccc(Nc2cc(S(=O)(=O)O)c(N)c3c2C(=O)c2ccccc2C3=O)cc1													IC50 (P2Y purinoceptor 2 [1]): 3.44 µM; IC50 (P2Y purinoceptor 2 [2]): 21.9 µM; IC50 (P2Y purinoceptor 2 [3]): 24.6 µM; IC50 (P2Y purinoceptor 2 [4]): 21.7 µM; Ratio IC50 [5]: 0.2; IC50 (P2Y purinoceptor 2 [6]): 26.5 µM; IC50 (P2Y purinoceptor 2 [7]): 22.4 µM; IC50 (P2Y purinoceptor 2 [8]): 21.1 µM
O=c1ccn([C@@H]2O[C@H](COP(=O)(O)OP(=O)(O)OP(=O)(O)OP(=O)(O)OC[C@H]3O[C@@H](n4ccc(=O)[nH]c4=O)[C@H](O)[C@@H]3O)[C@@H](O)[C@H]2O)c(=O)[nH]1	5	60	98	142	101	102	72	85	127	inactive	inactive	25	
Nc1ncnc2c1ncn2[C@@H]1O[C@H](COP(=O)(O)OP(=O)(O)OP(=O)(O)OP(=O)(O)OC[C@H]2O[C@@H](n3cnc4c(N)ncnc43)[C@H](O)[C@@H]2O)[C@@H](O)[C@H]1O [DIADENOSINE TETRAPHOSPHATE]	12	68	100	128	98	86	68	149	117	inactive	inactive	15	Ratio EC50 [21]: 560; EC50 (P2Y purinoceptor 2 [22]): 81 µM; EC50 (P2Y purinoceptor 2 [23]): > 300 µM; EC50 (P2Y purinoceptor 2 [24]): 0.145 µM; EC50 (P2Y purinoceptor 2 [25]): 0.167 µM; EC50 (P2Y purinoceptor 2 [26]): 0.17 µM; EC50 (P2Y purinoceptor 2 [27]): 0.665 µM; EC50 (P2Y purinoceptor 2 [28]): 1.23 µM; EC50 (P2Y purinoceptor 2 [29]): 0.423 µM; EC50 (P2Y purinoceptor 2 [30]): 740 µM; EC50 (P2Y purinoceptor 2 [31]): 0.345 µM; EC50 (P2Y purinoceptor 2 [32]): 0.185 µM; EC50 (P2Y purinoceptor 2 [33]): 0.335 µM; Ratio efficacy [34]: 2
